Experimental data taken from ChEMBL document CHEMBL4152269, “New N-phenylpyrrolamide DNA gyrase B inhibitors: Optimization of efficacy and antibacterial activity” (Eur J Med Chem, 2018).
≈ marks a conversion by molar mass, not a printed value. Calls of active or inactive are those of the source. The rule behind the calls is not given here.

How the values were obtained:
[1] = test system: Escherichia coli; assay: microbe, parasite or virus in culture; settings: ATCC 25922, 18 h
[2] = test system: Staphylococcus aureus; assay: Antibacterial activity against methicillin-resistant Staphylococcus aureus ATCC 43300 after 18 hrs by broth microdilution method; type: functional; settings: ATCC 43300, 18 h
[3] = test system: Enterococcus faecalis; assay: Antibacterial activity against Enterococcus faecalis ATCC 29212 after 18 hrs by broth microdilution method; type: functional; settings: ATCC 29212, 18 h
[4] = test system: Escherichia coli; assay: Antibacterial activity against mrcB deficient Escherichia coli BW25113 up to 50 uM after 18 hrs by broth microdilution method; type: functional, organism-based
How it was run: (§1)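 EUCAST/ISO 20776-1 broth microdilution using 12-step serial dilutions in cation-adjusted Mueller-Hinton II broth. About 5 × 10^4 bacteria were inoculated per well and incubated at 37 °C, shaken at 300 rpm, for 18 h. Growth was read as OD600. MIC is the lowest concentration giving background-normalized OD600 below 0.05, from 3 replicates.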

[5] = test system: Escherichia coli; assay: Growth inhibition of Escherichia coli ATCC 25922 at 50 uM after 24 hrs by broth microdilution method relative to control; type: functional; settings: ATCC 25922, 24 h, read-out: GI
[6] = test system: Escherichia coli; assay: Antibacterial activity against surA deficient Escherichia coli BW25113 after 18 hrs in presence of efflux pump inhibitor PAbetaN by broth microdilution method; type: functional; settings: BW25113, 18 h
How it was run: as §1, with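 “Efflux pump inhibitor PAβN was added to EUCAST/ISO” for “EUCAST/ISO”, “h, then” for “h. Growth was”, “at” for “as”, “with” for “giving”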

[7] = test system: Escherichia coli; assay: Antibacterial activity against Escherichia coli MG1655 after 18 hrs in presence of efflux pump inhibitor PAbetaN by broth microdilution method; type: functional; settings: K-12 substr. MG1655, 18 h
How it was run: as §1, with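 “Efflux pump inhibitor PAβN was added to EUCAST/ISO” for “EUCAST/ISO”, “h, then” for “h. Growth was”, “at” for “as”, “with” for “giving”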

[8] = test system: Escherichia coli; assay: Antibacterial activity against Escherichia coli ATCC 25922 after 18 hrs in presence of efflux pump inhibitor PAbetaN by broth microdilution method; type: functional; settings: ATCC 25922, 18 h
How it was run: as §1, with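 “Efflux pump inhibitor PAβN was added to EUCAST/ISO” for “EUCAST/ISO”, “h, then” for “h. Growth was”, “at” for “as”, “with” for “giving”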

[9] = Inhibition of Escherichia coli C-terminal His6-tagged topoisomerase-4 expressed in Escherichia coli BL21(DE3) preincubated for 10 mins followed by ATP addition measured after 30 mins by purine nucleoside phosphorylase enzyme coupled spectrophotometric method
[10] = test system: Escherichia coli; assay: Antibacterial activity against dapF deficient Escherichia coli BW25113 up to 50 uM after 18 hrs by broth microdilution method; type: functional, organism-based
How it was run: (§2)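 Broth microdilution per EUCAST/ISO 20776-1:2006: 12-step serial dilutions of compound in cation-adjusted Mueller-Hinton II broth, about 5 × 10^4 bacteria per well, 37 °C with shaking at 300 rpm, OD600 read after 18 h. MIC is the lowest concentration with background-normalized OD600 below 0.05, i.e. no visible growth; 3 replicates. Top concentration 50 μM.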

[11] = test system: Pseudomonas aeruginosa; assay: Growth inhibition of Pseudomonas aeruginosa ATCC 27853 at 50 uM after 24 hrs by broth microdilution method relative to control; type: functional; settings: ATCC 27853, 24 h, read-out: GI
[12] = test system: Escherichia coli; assay: Antibacterial activity against Escherichia coli BW25113 up to 50 uM after 18 hrs by broth microdilution method; type: functional, organism-based
How it was run: as §2

[13] = Inhibition of Staphylococcus aureus topoisomerase-4 assessed as residual activity preincubated for 10 mins followed by ATP addition measured after 30 mins by purine nucleoside phosphorylase enzyme coupled spectrophotometric method
[14] = test system: Escherichia coli; assay: Antibacterial activity against Escherichia coli BW25113 up to 20 uM after 18 hrs in presence of efflux pump inhibitor PAbetaN by broth microdilution method; type: functional, organism-based
[15] = test system: Enterococcus faecalis; assay: Growth inhibition of Enterococcus faecalis ATCC 29212 at 50 uM after 24 hrs by broth microdilution method relative to control; type: functional; settings: ATCC 29212, 24 h, read-out: GI
[16] = test system: Escherichia coli; assay: Antibacterial activity against mrcB deficient Escherichia coli BW25113 up to 20 uM after 18 hrs in presence of efflux pump inhibitor PAbetaN by broth microdilution method; type: functional, organism-based
How it was run: (§3)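 Same EUCAST broth microdilution in cation-adjusted Mueller-Hinton II broth, 12-step compound dilutions, about 5 × 10^4 bacteria per well, 37 °C, 300 rpm, OD600 at 18 h. Parental and mutant strains were co-treated with the efflux pump inhibitor PAβN. MIC taken as normalized OD600 below 0.05; 3 replicates.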

[17] = test system: Escherichia coli; assay: Antibacterial activity against surA deficient Escherichia coli BW25113 up to 50 uM after 18 hrs by broth microdilution method; type: functional, organism-based
How it was run: as §2

[18] = test system: Staphylococcus aureus; assay: Growth inhibition of Staphylococcus aureus ATCC 25923 at 50 uM after 24 hrs by broth microdilution method relative to control; type: functional; settings: ATCC 25923, 24 h, read-out: GI
[19] = test system: Escherichia coli; assay: Antibacterial activity against dapF deficient Escherichia coli BW25113 up to 20 uM after 18 hrs in presence of efflux pump inhibitor PAbetaN by broth microdilution method; type: functional, organism-based
How it was run: as §3

[20] = test system: Escherichia coli; assay: Antibacterial activity against Escherichia coli MG1655 harboring NOG R136C mutant up to 50 uM after 18 hrs in presence of efflux pump inhibitor PAbetaN by broth microdilution method; type: functional, organism-based; settings: K-12 substr. MG1655
[21] = test system: Escherichia coli; assay: Growth inhibition of lpxC deficient Escherichia coli JD17464 at 50 uM after 24 hrs by broth microdilution method relative to control; type: functional; settings: JD17464, 24 h, read-out: GI
[22] = test system: Escherichia coli; assay: Growth inhibition of tolC deficient Escherichia coli JW5503 at 50 uM after 24 hrs by broth microdilution method relative to control; type: functional; settings: JW5503, 24 h, read-out: GI
[23] = test system: HUVEC; assay: Cytotoxicity against HUVEC assessed as reduction in cell proliferation after 72 hrs by MTS assay; type: cell-based; settings: Homo sapiens
How it was run: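 MTS assay in HUVEC grown in Eagle's MEM with 2 mM L-glutamine, penicillin/streptomycin and 10% FBS, at 37 °C under 5% CO2. Cells seeded at 2000 per well, attached for 24 h, then exposed to six compound concentrations (0.5% DMSO final) for 72 h. Reagent added for 3 h before reading A490. IC50 derived against DMSO-treated cells; triplicate wells, two repeats.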

[24] = test system: Escherichia coli; assay: Antibacterial activity against tolC deficient Escherichia coli BW25113 up to 50 uM after 18 hrs by broth microdilution method; type: functional, organism-based
How it was run: as §2

[25] = test system: Escherichia coli; assay: Antibacterial activity against acrB deficient Escherichia coli BW25113 up to 50 uM after 18 hrs by broth microdilution method; type: functional, organism-based
How it was run: as §2

[26] = test system: Staphylococcus aureus; assay: Antibacterial activity against Staphylococcus aureus ATCC 29213 after 18 hrs by broth microdilution method; type: functional; settings: ATCC 29213, 18 h
How it was run: as §1

[27] = Cytotoxicity against human HepG2 cells assessed as cell proliferation at 50 uM after 72 hrs by MTS assay relative to control; type: cell-based; settings: read-out: Activity
How it was run: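 MTS assay in HepG2 grown in Eagle's MEM with 2 mM L-glutamine, penicillin/streptomycin and 10% FBS, at 37 °C under 5% CO2. Cells seeded at 2000 per well and attached for 24 h. Compound added at 50 μM (0.5% DMSO final) for 72 h, then reagent for 3 h and A490 read. […] Triplicate wells, two repeats, Welch's t-test.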

[28] = test system: Escherichia coli; assay: Antibacterial activity against Escherichia coli ATCC 25922 up to 50 uM after 18 hrs by broth microdilution method; type: functional, organism-based
How it was run: as §2

[29] = test system: Escherichia coli; assay: Antibacterial activity against Escherichia coli MG1655 up to 50 uM after 18 hrs by broth microdilution method; type: functional, organism-based; settings: K-12 substr. MG1655
How it was run: as §2

## O=C(O)c1cn(C2CC2)c2cc(N3CCNCC3)c(F)cc2c1=O [CIPROFLOXACIN]
[1]
  MIC90: 0.05 µM (≈ 0.0166 µg/mL)

## Cc1[nH]c(C(=O)Nc2ccc(C(=O)N[C@@H](C)c3n[nH]c(=O)o3)cc2OC(C)C)c(Cl)c1Cl
[2]
  MIC90: 3.13 µM (≈ 1.51 µg/mL)
[3]
  MIC90: 1.56 µM (≈ 0.752 µg/mL)
[4]
  Activity: inactive
[5]
  inhibition of growth at 50 µM: 5%
[6]
  MIC90: 13.8 µM
[7]
  MIC90: 10.2 µM
[8]
  MIC90: 4.6 µM
[9]
  IC50: 11 µM
[10]
  Activity: inactive
[11]
  inhibition of growth at 50 µM: -1%
[12]
  Activity: inactive
[13]
  IC50: 12 µM
[14]
  Activity: inactive
[15]
  inhibition of growth at 50 µM: 97%
[16]
  Activity: inactive
[17]
  Activity: inactive
[18]
  inhibition of growth at 50 µM: 100%
[19]
  Activity: inactive
[20]
  Activity: inactive
[21]
  inhibition of growth at 50 µM: 0%
[22]
  inhibition of growth at 50 µM: 51%
[23]
  IC50: 40.7 µM
[24]
  Activity: inactive
[25]
  Activity: inactive
[26]
  MIC90: 4.17 µM (≈ 2.01 µg/mL)
[27]
  viability at 72 h, 50 µM: 85%
[28]
  Activity: inactive
[29]
  Activity: inactive
